Laboratory results as given in ChEMBL document CHEMBL4017549, “Structural Basis of Inhibition of ERα-Coactivator Interaction by High-Affinity N-Terminus Isoaspartic Acid Tethered Helical Peptides” (J Med Chem, 2017).
Active and inactive are the calls of the source. The calls are words filed in the database; no cut-off is given here. Peptide text beside a SMILES is read from it. * marks the point of attachment. FITC = O=C1OC2(c3ccc(O)cc3Oc3cc(O)ccc32)c2ccc(NC(=S)*)cc21; βAla = NCCC(=O)O

What was measured:
Progesterone receptor = target: T1, Progesterone receptor (Homo sapiens, UniProt P06401); assay: Binding affinity to recombinant human GST-tagged PGR LBD (678 to 933 residues) expressed in Escherichia coli BL21 star(DE3) after 40 mins in presence of progesterone by fluorescence polarization assay
T1 sequence (P06401 whole entry): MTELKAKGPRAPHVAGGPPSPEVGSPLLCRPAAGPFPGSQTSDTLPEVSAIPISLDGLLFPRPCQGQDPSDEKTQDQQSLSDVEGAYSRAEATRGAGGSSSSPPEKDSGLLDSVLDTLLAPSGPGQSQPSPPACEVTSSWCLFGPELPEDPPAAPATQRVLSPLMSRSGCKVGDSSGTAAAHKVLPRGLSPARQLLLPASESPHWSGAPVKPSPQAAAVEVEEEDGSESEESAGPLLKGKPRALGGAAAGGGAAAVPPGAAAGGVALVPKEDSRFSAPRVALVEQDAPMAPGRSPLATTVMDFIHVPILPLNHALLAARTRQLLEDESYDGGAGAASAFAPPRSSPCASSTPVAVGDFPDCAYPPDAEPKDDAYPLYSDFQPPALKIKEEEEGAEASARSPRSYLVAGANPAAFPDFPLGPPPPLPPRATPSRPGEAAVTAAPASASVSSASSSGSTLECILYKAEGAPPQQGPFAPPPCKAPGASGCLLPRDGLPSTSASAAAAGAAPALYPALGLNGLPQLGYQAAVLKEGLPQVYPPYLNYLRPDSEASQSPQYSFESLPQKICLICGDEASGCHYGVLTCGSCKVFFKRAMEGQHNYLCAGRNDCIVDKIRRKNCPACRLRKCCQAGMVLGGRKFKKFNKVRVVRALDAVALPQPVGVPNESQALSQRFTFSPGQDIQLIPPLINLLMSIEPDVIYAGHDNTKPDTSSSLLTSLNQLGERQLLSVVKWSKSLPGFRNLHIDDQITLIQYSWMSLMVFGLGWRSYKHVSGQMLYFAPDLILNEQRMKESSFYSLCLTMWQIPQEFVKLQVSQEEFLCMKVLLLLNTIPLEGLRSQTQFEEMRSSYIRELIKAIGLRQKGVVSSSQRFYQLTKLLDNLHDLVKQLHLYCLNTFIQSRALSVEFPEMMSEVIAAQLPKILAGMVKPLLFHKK
Procedure, shortened: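 FITC-labelled peptide at 10 nM final with increasing GST-PgR LBD in 20 mM Tris-HCl pH 8.0, 150 mM NaCl, 5% glycerol, 1 mM TCEP plus 10 μM progesterone. 40 min dark incubation, polarization at 298 K (ex 480/em 535 nm). KD by nonlinear regression against protein concentration.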

[1] = target: T2, Estrogen receptor (Homo sapiens) (UniProt P03372); assay: Binding affinity to recombinant human GFP-fused ERalpha LBD (301 to 553 residues) expressed in Escherichia coli BL21(DE3) in presence of 17beta-estradiol by ITC
T2 sequence (whole entry): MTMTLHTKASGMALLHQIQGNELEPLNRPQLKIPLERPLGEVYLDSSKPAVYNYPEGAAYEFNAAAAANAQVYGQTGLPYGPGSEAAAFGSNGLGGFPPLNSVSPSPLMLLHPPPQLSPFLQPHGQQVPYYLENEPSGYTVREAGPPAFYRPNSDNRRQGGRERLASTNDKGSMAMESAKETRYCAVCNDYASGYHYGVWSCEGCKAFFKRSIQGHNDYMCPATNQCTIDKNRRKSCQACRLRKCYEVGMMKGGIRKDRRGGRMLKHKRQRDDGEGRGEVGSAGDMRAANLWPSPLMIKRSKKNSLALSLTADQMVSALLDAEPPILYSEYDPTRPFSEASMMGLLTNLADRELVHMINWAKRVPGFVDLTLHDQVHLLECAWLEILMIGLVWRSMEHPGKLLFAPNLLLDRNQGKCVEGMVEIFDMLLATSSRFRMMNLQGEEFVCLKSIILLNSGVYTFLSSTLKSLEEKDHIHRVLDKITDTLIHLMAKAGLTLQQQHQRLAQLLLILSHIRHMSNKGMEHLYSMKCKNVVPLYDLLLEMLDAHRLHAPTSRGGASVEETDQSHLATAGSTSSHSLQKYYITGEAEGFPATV
Procedure, shortened: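 ITC at 25 °C. 2 μL injections of 50 μM peptide into 5 μM ERα LBD in 50 mM Tris pH 8.0, 150 mM NaCl, 1 mM TCEP, 0.1 mM 17β-estradiol. Binding isotherm fitted for affinity.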

[2] = Drug uptake in human MCF7 cells at 5 uM after 3 hrs in presence of 10 nM E2 by DAPI-staining based confocal laser scanning microscopic analysis; settings: mcf7, 3 h
Homo sapiens [3] = organism: Homo sapiens; assay: Selectivity ratio of Kd for recombinant human GST-tagged PGR LBD ([…] residues) to Kd for recombinant human ERalpha LBD (301 to 553 residues)
Procedure, shortened: (§1)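 Ratio of KD values, each from fluorescence polarization of 10 nM FITC-peptide titrated with the respective LBD after 40 min in the dark at 298 K, with the matching ligand in buffer (10 μM 17β-estradiol, progesterone or vitamin D3).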

[4] = Drug uptake in human U2OS cells assessed per million cells at 5 uM after 3 hrs by FACS analysis; assay type: ADME, cell-based
Procedure, shortened: (§2)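 Adherent cells seeded overnight, then exposed to 5 μM FITC-labelled peptide or DMSO in FBS-free medium, 3 h, 37 °C. After PBS washes (three), about 10000 cells per sample analysed by flow cytometry; mean cellular fluorescence intensity calculated. More than two independent experiments, SEM.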

[5] = target: T2, Estrogen receptor (Homo sapiens); assay: Binding affinity to recombinant human GFP-fused ERalpha LBD (301 to 553 residues) expressed in Escherichia coli BL21(DE3) in presence of ERalpha inhibitor 4-hydroxytamoxifen by ITC
Procedure, shortened: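 ITC at 25 °C. 50 μM peptide injected in 2 μL steps into 5 μM ERα LBD in 50 mM Tris pH 8.0, 150 mM NaCl, 1 mM TCEP containing 0.1 mM 4-hydroxytamoxifen instead of estradiol. Isotherm fitted.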

Estrogen receptor = target: T3, Estrogen receptor (Homo sapiens, UniProt P03372); assay: Binding affinity to recombinant human GFP-fused ERalpha LBD (301 to 553 residues) expressed in Escherichia coli BL21(DE3) after 40 mins in presence of 17beta-estradiol by fluorescence polarization assay
T3 sequence (P03372 whole entry): T2 sequence (whole entry)

Vitamin D3 receptor = target: T4, Vitamin D3 receptor (Homo sapiens, UniProt P11473); assay: Binding affinity to recombinant human GST-tagged VDR LBD (156 to 453 residues) expressed in Echerichia coli BL21 star (DE3) after 40 mins in presence of vitamin D3 by fluorescence polarization assay
T4 sequence (P11473 whole entry): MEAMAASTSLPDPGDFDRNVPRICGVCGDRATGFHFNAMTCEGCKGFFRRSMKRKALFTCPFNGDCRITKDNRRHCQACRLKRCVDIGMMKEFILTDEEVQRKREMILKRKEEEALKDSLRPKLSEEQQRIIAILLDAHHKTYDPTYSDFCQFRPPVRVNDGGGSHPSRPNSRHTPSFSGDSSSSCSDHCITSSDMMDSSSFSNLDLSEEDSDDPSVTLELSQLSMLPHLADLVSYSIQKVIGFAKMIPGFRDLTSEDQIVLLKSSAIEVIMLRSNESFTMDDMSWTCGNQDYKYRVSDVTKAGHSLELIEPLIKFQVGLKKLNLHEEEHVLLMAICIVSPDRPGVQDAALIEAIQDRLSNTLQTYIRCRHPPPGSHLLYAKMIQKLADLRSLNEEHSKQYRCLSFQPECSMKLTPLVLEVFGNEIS
Procedure, shortened: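 GST-VDR LBD titrated into 10 nM final FITC-labelled peptide in 20 mM Tris-HCl pH 8.0, 150 mM NaCl, 5% glycerol, 1 mM TCEP containing 10 μM vitamin D3. 40 min dark incubation, polarization at 298 K (ex 480/em 535 nm). KD by nonlinear regression.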

Homo sapiens [6] = organism: Homo sapiens; assay: Selectivity ratio of Kd for recombinant human GST-tagged VDR LBD (156 to 453 residues) to Kd for recombinant human ERalpha LBD (301 to 553 residues); procedure, shortened: as §1
Estrogen receptor beta = Estrogen receptor beta (Homo sapiens, UniProt Q92731); assay: Binding affinity to recombinant human GFP-fused ERbeta LBD (259 to 498 residues) expressed in Escherichia coli BL21(DE3) after 40 mins in presence of 17beta-estradiol by fluorescence polarization assay
Sequence of Estrogen receptor beta (Q92731 whole entry, the tested form may be a part): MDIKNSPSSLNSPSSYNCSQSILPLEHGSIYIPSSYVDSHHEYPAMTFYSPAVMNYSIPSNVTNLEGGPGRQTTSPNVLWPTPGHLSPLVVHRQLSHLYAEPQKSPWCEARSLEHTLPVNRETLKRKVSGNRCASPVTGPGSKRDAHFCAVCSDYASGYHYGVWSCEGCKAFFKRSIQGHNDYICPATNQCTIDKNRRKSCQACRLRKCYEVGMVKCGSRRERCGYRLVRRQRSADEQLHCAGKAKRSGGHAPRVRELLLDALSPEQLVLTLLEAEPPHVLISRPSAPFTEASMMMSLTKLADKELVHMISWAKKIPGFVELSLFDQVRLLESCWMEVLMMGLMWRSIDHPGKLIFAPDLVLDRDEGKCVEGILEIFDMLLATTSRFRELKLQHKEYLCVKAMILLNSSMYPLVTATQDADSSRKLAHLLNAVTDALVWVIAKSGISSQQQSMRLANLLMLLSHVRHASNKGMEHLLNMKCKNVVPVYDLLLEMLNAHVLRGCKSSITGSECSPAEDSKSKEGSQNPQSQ
Procedure, shortened: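 FITC-labelled peptide at 10 nM final, titrated with increasing purified LBD (ERβ LBD carrying C334S, C369S, C481S) in 20 mM Tris-HCl pH 8.0, 150 mM NaCl, 5% glycerol, 1 mM TCEP with 10 μM 17β-estradiol. Incubated 40 min in the dark, polarization read at 298 K (ex 480/em 535 nm). KD from nonlinear regression of polarization versus protein concentration.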

[7] = Drug uptake in human MCF7 cells assessed per million cells at 5 uM after 3 hrs by FACS analysis; assay type: ADME, cell-based; settings: mcf7, 3 h; procedure, shortened: as §2
Homo sapiens [8] = organism: Homo sapiens; assay: Selectivity ratio of Kd for recombinant human ERbeta LBD (259 to 498 residues) to Kd for recombinant human ERalpha LBD (301 to 553 residues); procedure, shortened: as §1

- Kd (Progesterone receptor): 82 nM
- Activity [1]: Active
- Drug uptake [2]: Not Active
- Selectivity ratio (Homo sapiens [3]): 0.7
- Drug uptake [4]: Active
- Activity [5]: inactive
- Kd (Estrogen receptor): 118 nM
- Kd (Vitamin D3 receptor): 142 nM
- Selectivity ratio (Homo sapiens [6]): 1.2
- Kd (Estrogen receptor beta): 213 nM
- Drug uptake [7]: Active
- Selectivity ratio (Homo sapiens [8]): 1.8
Structure (SMILES): CC[C@H](C)[C@H](NC(=O)[C@H](CCCCN)NC(=O)[C@H](Cc1cnc[nH]1)NC(=O)CCNC(=S)Nc1ccc2c(c1)C(=O)OC21c2ccc(O)cc2Oc2cc(O)ccc21)C(=O)N[C@@H](CC(C)C)C(=O)N[C@@H](Cc1cnc[nH]1)C(=O)N[C@@H](CCCNC(=N)N)C(=O)N[C@@H](CC(C)C)C(=O)N[C@@H](CC(C)C)C(=O)N[C@@H](CCC(N)=O)C(N)=O ({FITC-βAla}-HKILHRLLQ-NH2)
